# Source: the array DNA melting data of Ke et al. (doi:10.1101/2024.01.08.574731)
# Assays:
# [1] = folding enthalpy; higher = less favourable; fluorescence melt of hairpins on a sequencing array, two-state fit; settings: sodium 0.088 M
# How it was run: (§1)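 Hairpins were imaged by Cy3 fluorescence on a sequenced MiSeq flow cell with annealed Cy3 and quencher oligos, in 50 mM Na-HEPES pH 8.0, 25 mM NaCl, in 2.5 °C steps up to 60 °C. Bootstrapped two-state fits of normalised signals gave melting temperature and folding enthalpy. Four replicates were combined by inverse variance, and fitted temperatures were raised by 9.35 °C to match UV melts.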
# [2] = melting temperature; fluorescence melt of hairpins on a sequencing array, two-state fit, raised by 9.35 °C to match UV melts; settings: sodium 0.088 M
# How it was run: as §1
Sequence,folding enthalpy [1],Tm [2]
GCGCCATCGAAAGATCGC (((..(((....)))))),-24.3 kcal/mol,42.5 °C
GCGCCCACGAAAGTGCGC (((..(((....)))))),-35.2 kcal/mol,56 °C
GCGCCCGAAAGGGACCGC ((((((....)))..))),-22.7 kcal/mol,50.3 °C
GCGCCCGAAAGGGCTCGC ((((((....)))..))),-13 kcal/mol,52.4 °C
GCGCCCGAAAGGGGTCGC ((((((....)))..))),-19.5 kcal/mol,58.3 °C
GCGCCCGGAAACGAGCGC ((((.((....)).)))),-38.9 kcal/mol,60 °C
GCGCCCGGAAACGGGCAC (.(((((....))))).),-9.09 kcal/mol,55.4 °C
GCGCCGACGAAAGTCCGC (((..(((....)))))),-19.8 kcal/mol,50 °C
GCGCCGCGAAAGCCTCGC (((..((....))..))),-19.3 kcal/mol,44.4 °C
GCGCCGCGAAAGCGTTGC ((..(((....)))..)),-15.3 kcal/mol,47.6 °C
GCGCCGCGAAAGCTGTGC ((.(.((....)).).)),-20.4 kcal/mol,53.9 °C
GCGCCGGGAAACCGGTGC ((.((((....)))).)),-31.5 kcal/mol,69 °C
GCGCCTGGAAACAGGCAC (.(((((....))))).),-11.9 kcal/mol,47.9 °C
GCGCGACGAAAGTCCCGC (((.(((....))).))),-42.8 kcal/mol,57.5 °C
GCGCGACGAAAGTCCGC (((.(((....)))))),-29 kcal/mol,66.8 °C
GCGCGAGGAAACCCGCAC (.(((.(....).))).),-16.8 kcal/mol,38.1 °C
GCGCGATCGAAAGATCGC (((..(((....)))))),-6.32 kcal/mol,60.6 °C
GCGCGCGAAAGCGATCGC ((((((....)))..))),-18.5 kcal/mol,52.8 °C
GCGCGCGAAAGCGTCCGC ((((((....)))..))),-14.9 kcal/mol,53 °C
GCGCGCTCGAAAGAGCGC (((..(((....)))))),-6.02 kcal/mol,66.8 °C
GCGCGGCGAAAGCCCAGC ((..(((....)))..)),-16 kcal/mol,57.5 °C
GCGCGGCGAAAGCTGTGC ((.(.((....)).).)),-32.2 kcal/mol,65.2 °C
GCGCGTCGAAAGACCCGC (((.(((....))).))),-37.3 kcal/mol,55.8 °C
GCGCGTGGAAACACACGC (((.(((....))).))),-34.1 kcal/mol,57.4 °C

Sequence,folding enthalpy [1],Tm [2]
GCGCGTGGAAACACGTGC ((.((((....)))).)),-52.1 kcal/mol,64.1 °C
GCGCTAGGAAACTAACGC (((.(((....))).))),-29.9 kcal/mol,45.5 °C
GCGCTATCGAAAGATCGC (((..(((....)))))),-25.6 kcal/mol,44.2 °C
GCGCTCGAAAGAGACGC ((((((....))).))),-28.6 kcal/mol,58 °C
GCGCTCGAAAGAGATCGC ((((((....)))..))),-24.7 kcal/mol,45.8 °C
GCGCTCGAAAGAGGACGC ((((((....)))..))),-23.7 kcal/mol,50 °C
GCGCTCGAAAGAGTCCGC ((((((....)))..))),-24.3 kcal/mol,42.8 °C
GCGCTGCGAAAGCAATGC ((..(((....)))..)),-18 kcal/mol,47.8 °C
GCGCTGCGAAAGCATAGC ((..(((....)))..)),-22.7 kcal/mol,52.7 °C
GCGCTGCGAAAGCATGGC ((..(((....)))..)),-19.4 kcal/mol,43.6 °C
GCGCTGCGAAAGCATTGC ((..(((....)))..)),-17.2 kcal/mol,41.1 °C
GCGCTGCGAAAGCCTCGC (((..((....))..))),-22 kcal/mol,47.6 °C
GCGCTGCGAAAGCGGAGC ((.(.((....)).).)),-21.4 kcal/mol,63.3 °C
GCGCTGCGAAAGCTGAGC ((.(.((....)).).)),-21.2 kcal/mol,57.6 °C
GCGCTGCGAAAGCTTCGC (((..((....))..))),-20.6 kcal/mol,54.9 °C
GCGCTGTCGAAAGACCGC (((..(((....)))))),-22.8 kcal/mol,52.3 °C
GCGCTTCGAAAGAACGC (((.(((....)))))),-32.9 kcal/mol,53.1 °C
GCGGAAAACCGC ((((....)))),-16.3 kcal/mol,49.8 °C
GCGGAAGAAATTCCGC ((((((....)))))),-34.9 kcal/mol,61.8 °C
GCGGAAGCCCGC ((((....)))),-14 kcal/mol,57.3 °C
GCGGAAGGAAACTTTCGC (((.(((....))).))),-36.1 kcal/mol,53 °C
GCGGAATGCCGC ((((....)))),-24.3 kcal/mol,53 °C
GCGGACATCCGC ((((....)))),-22.5 kcal/mol,56.5 °C
